Screens: PubChem, The Scripps Research Institute Molecular Screening Center
The list is not random: actives were taken first. Their share in the collection is about 4.5%.
TAAR1 agonist – human TAAR1 agonism. 360,000 compounds, 0.99% hits. CHO RD-HGA16 TAAR1, Fluo-8 calcium fluorescence; vehicle wells 0%, saturating PEA agonist 100%. activation, % at 3 µM. AID 624467;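 active means activation above the mean activation of all test compounds in the run plus 3 SD, cut at about 38% in these data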
Target sequence (Q96RJ0 whole entry, looked up): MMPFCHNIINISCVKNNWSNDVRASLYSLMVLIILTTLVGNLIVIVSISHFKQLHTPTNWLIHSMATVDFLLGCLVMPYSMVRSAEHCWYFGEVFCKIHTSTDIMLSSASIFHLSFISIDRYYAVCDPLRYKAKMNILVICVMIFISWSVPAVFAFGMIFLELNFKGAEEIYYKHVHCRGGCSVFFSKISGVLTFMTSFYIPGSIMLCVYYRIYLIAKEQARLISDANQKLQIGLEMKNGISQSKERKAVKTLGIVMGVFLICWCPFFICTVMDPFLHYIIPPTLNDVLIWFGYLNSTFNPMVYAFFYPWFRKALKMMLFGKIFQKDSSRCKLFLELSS
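System: CHO-derived RD-HGA16 cells with stable Gα16 and human TAAR1. Times: 17-24 h plating, Fluo-8 75 min 37 °C, 30 min RT. Measured by: calcium-sensitive Fluo-8 signal, excitation 470-495, emission 515-575 nm. Read-out basis: % activation relative to PEA EC100 response. Control set: DMSO and PEA EC100. Repeats: no replicates (n 1).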
CHO parental Ca – counter-screen for OX1R antagonists: effect in parental CHO cells. 330,000 compounds, 0.63% hits. parental CHO-K1, ATP-induced calcium, Fluo-8 fluorescence. AID 463079. inhibition, % at 5.6 µM;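 active means inhibition above that plate's mean sample inhibition plus 3 SD, cut at about 26% in these data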;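 further: 0% = ATP-challenged DMSO wells and 100% = DMSO wells without ATP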
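Material – parental CHO cells · Reagent – ATP stimulus · Compound – single nominal dose of 5.6 µM per compound · Detection – Fluo-8 fluorescence · Read-out basis – percent inhibition of calcium signal · Controls – ATP-challenged DMSO wells low, unchallenged DMSO wells high · Repeats – no replicates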
TAAR1 antagonist – antagonists of human TAAR1 | Q96RJ0 | CHO RD-HGA16 TAAR1, Fluo-8 calcium fluorescence, antagonist | inhibition, % at 3 µM | 360,000 compounds, 1.5% hits | AID 624466;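 active means inhibition above a per-plate cutoff, the mean inhibition of test compounds on that plate plus 3 SD, cut at about 49% in these data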;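 further: 0% = DMSO plus EC80 beta-PEA response and 100% = DMSO alone without agonist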
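Material: CHO RD-HGA16 cells bearing hTAAR1; compound dosing: one-point dosing, 3 µM nominal final; schedule: dye loading 75 min at 37 °C, then 30 min room temperature; measured by: calcium fluorescence with Fluo-8; control set: vehicle and agonist controls; replication: n of 1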
OX1R antag-1 – antagonists of human orexin 1 receptor | O43613 | CHO/OX1R cells, Fluo-8 calcium fluorescence, orexin A | inhibition, % at 5 µM | 330,000 compounds, 0.43% hits;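 active means inhibition above its plate's threshold, mean inhibition of all tested compounds on the plate plus 3 SD, cut at about 37% in these data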;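 further: 0% = orexin A challenge wells and 100% = SB-334867-A antagonist wells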
GPR7 antagonist – human neuropeptides B/W receptor 1 antagonism; P48145; GPR7-expressing cells, fluorescence antagonist assay; inhibition, % at 4.4 µM; 290,000 compounds, 1.1% hits; in the data active means inhibition above about 16%, passing the limit was not always enough;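 further: cells stimulated with the agonist NPW; 0% = agonist with vehicle and 100% = vehicle without agonist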
OX1R antag-2 – antagonists of human orexin 1 receptor (OX1R). O43613. OX1R-expressing cells, FRET antagonist read-out. inhibition, % at 6.6 µM. 330,000 compounds, 1.8% hits; in the data active means inhibition mostly above about 38%, no sharp cut-off; inactive means mostly below about 40%;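 further: 0% = agonist challenge alone and 100% = reference antagonist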
* = called active by the depositor; nt = no result given.

SMILES	TAAR1 agonist	CHO parental Ca	TAAR1 antagonist	OX1R antag-1	GPR7 antagonist	OX1R antag-2
COc1cccc(C(=O)Oc2cc3c4c(c2)C(C)=CC(C)(C)N4C(=O)C3=O)c1	-2	16	24	21	4	22
COc1cc(CNCCc2c[nH]c3ccccc23)cc(Cl)c1OCC(N)=O	5	-14	-14	-20	11	24
CC(C)c1cc(C(=O)OCC(=O)NC(=O)NCc2ccco2)c(O)c(C(C)C)c1	3	-3	-19	-14	17*	6
O=C1N2CCSC2=NC1(Nc1nccs1)C(F)(F)F (centres undefined)	1	-3	-5	29	-8	48*
Cc1ccc(N(CC(O)CN2CCOCC2)S(=O)(=O)c2ccc([N+](=O)[O-])cc2)cc1 (centres undefined)	5	-21	9	-20	-5	38*
CCN(CC)c1ccc(/C=N/NC(=O)CC(C)C)cc1	1	1	2	-7	13	7
CCN(CC)S(=O)(=O)c1ccc(Cl)c(NC(=O)COc2ccc(OC)cc2)c1	27	21	58*	2	1	13
COc1ccc(-c2cc(C(F)(F)F)n3ncc(C(=O)N4CCCCC4c4cccnc4)c3n2)cc1 (centres undefined)	-1	-25	-3	-32	-9	0
Cc1cc(C)n2c(Br)c(CN3CCCC(C)C3)nc2n1 (centres undefined)	5	-7	-27	-6	6	6
COCCCNc1ccn2nc(-c3ccc(OCc4ccccc4)cc3)cc2n1	11	nt	56*	nt	nt	nt
COc1ccc(CCN=c2c([N+](=O)[O-])nn(-c3cccc(C)c3)n2O)cc1OC	0	-21	-4	-30	-9	75*
CCOC(=O)c1sc(NC(=O)c2ccc(S(=O)(=O)N(C)C)cc2)cc1C	15	-15	13	6	-2	58*
O=C(CN1C(=O)NC2(CCCCCC2)C1=O)Nc1ccc(S(=O)(=O)N2CCOCC2)cc1	3	-8	-9	-1	-6	7
CNC(=O)/C(C#N)=c1\s/c(=C/C(=O)OC)c(=O)n1-c1ccccc1	14	-2	6	-12	-2	69*
C[C@H]1CN([C@@H](C)CO)C(=O)CCCn2cc(nn2)CO[C@@H]1CN(C)S(=O)(=O)c1cn(C)cn1	0	nt	-9	nt	nt	nt
COc1ccc(OCC(=O)NNC(=O)C(=O)Nc2cc(OC)ccc2OC)cc1	1	-13	-34	-16	-4	20
Cc1ccc(-c2nn(-c3cccc(F)c3)cc2CN2CCN(c3ccccn3)CC2)o1	3	-23	-22	-35	-9	13
C#CCNc1cccc2c1S(=O)(=O)N[C@H](C)CO2	0	nt	-9	nt	nt	nt
O=C(Nc1ccccc1)c1nc[nH]c1C(=O)NCCCCNC(=O)c1[nH]cnc1C(=O)Nc1ccccc1	21	-9	57*	1	nt	6
CCOC(=O)C1(CCOc2ccccc2)CCN(Cc2ccc(OC)c(O)c2)CC1	9	-9	-19	-28	11	10
Cc1ccc(-c2nnc(N3CCN(c4ccccn4)CC3)c3ccccc23)cc1	8	14	42	-23	-1	11
Cc1ccc(C(=O)NNC(=S)NC(=O)c2ccc(Cl)cc2)cc1	146*	34*	108*	71*	13	3
COc1cccc(N2CCN(c3ncnc4c3[nH]c3ccc(F)cc34)CC2C)c1 (centres undefined)	27	96*	93*	99*	84*	86*
Cc1sc2ncnc(N3CCC(C(=O)Nc4ccc(OC(F)F)c(Cl)c4)CC3)c2c1C	6	-8	28	17	nt	30*
Cc1nn(C)c(C)c1CN(C)S(=O)(=O)c1ccc(F)cc1	5	-1	4	-12	-13	15
COc1ccc(/C=N/Nc2nnc(C)n2N)cc1OC	2	-3	-19	11	-1	60
Cc1cc(N2CCNC[C@@H]2C)ccc1N1CCS(=O)(=O)CC1	0	nt	-7	nt	nt	nt
CCN1CCN(C(=O)c2ccc3c(c2)S(=O)(=O)c2ccccc2C3=O)CC1	6	-15	5	0	-12	60*
COc1cccc(N2CCN(c3ncnc4c3[nH]c3ccccc34)CC2C)c1 (centres undefined)	16	89*	89*	91*	-1	112*
COc1ccccc1NC(=O)COC(=O)c1cc(C)nc2ccccc12	7	-24	20	20	nt	43*
